# Laboratory results: ChEMBL document CHEMBL1129643 (J Med Chem, 1996)
# What was measured:
# [1] = biological target: T1, Alpha-1A adrenergic receptor (Rattus norvegicus, UniProt P43140); assay: Binding affinity to the alpha-1 adrenergic receptor using a radioligand [3H]prazosin binding assay in rat brain membranes; type: cell membranes
# T1 sequence (P43140 whole entry): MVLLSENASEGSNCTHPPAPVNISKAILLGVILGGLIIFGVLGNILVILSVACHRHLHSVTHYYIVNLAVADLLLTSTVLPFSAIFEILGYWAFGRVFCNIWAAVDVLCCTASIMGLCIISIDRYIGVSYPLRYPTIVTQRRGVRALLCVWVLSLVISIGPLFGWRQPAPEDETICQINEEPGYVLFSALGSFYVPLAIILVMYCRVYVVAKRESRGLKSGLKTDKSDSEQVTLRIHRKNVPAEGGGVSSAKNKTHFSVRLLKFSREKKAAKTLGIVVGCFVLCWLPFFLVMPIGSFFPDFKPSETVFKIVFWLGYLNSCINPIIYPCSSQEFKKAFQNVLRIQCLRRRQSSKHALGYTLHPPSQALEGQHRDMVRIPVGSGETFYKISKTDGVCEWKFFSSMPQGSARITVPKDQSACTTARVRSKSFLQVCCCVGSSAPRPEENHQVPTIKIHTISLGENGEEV
# [2] = biological target: 5-hydroxytryptamine receptor 2A (Rattus norvegicus, UniProt P14842); assay: Binding affinity to serotonin 5-hydroxytryptamine 2A receptors using a radioligand [3H]ketanserin binding assay in rat cortical membranes; type: cell membranes
# Sequence of 5-hydroxytryptamine receptor 2A (P14842 whole entry): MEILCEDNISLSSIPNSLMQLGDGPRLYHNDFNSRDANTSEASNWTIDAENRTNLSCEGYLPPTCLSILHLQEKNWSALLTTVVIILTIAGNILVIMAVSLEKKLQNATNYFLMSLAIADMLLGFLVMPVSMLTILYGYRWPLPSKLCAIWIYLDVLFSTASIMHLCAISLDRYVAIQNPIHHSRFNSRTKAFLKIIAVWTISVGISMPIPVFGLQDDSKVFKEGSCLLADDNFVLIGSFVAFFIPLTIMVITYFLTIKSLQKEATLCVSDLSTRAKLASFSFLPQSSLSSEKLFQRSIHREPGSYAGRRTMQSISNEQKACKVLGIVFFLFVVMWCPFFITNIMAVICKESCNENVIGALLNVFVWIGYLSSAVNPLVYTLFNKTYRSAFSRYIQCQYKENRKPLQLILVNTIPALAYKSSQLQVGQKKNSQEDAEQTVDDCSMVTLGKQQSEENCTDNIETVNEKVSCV
# D(2) dopamine receptor = D(2) dopamine receptor (Rattus norvegicus, UniProt P61169); assay: Binding affinity to dopamine receptor D2 using a [3H]-spiperone binding assay in rat cortical membranes; type: cell membranes
# Sequence of D(2) dopamine receptor (P61169 whole entry): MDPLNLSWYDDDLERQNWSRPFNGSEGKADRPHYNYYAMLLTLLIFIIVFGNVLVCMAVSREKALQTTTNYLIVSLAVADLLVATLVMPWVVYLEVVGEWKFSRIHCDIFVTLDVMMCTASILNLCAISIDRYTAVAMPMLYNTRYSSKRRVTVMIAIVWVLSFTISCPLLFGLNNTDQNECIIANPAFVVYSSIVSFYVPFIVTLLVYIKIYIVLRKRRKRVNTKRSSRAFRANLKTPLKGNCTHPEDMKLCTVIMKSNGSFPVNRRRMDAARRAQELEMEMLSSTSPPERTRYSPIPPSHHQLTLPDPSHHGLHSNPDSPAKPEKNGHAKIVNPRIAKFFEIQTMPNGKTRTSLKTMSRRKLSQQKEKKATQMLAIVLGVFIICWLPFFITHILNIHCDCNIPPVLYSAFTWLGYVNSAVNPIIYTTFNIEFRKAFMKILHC
# Rattus norvegicus [3] = assay: Antagonism of Pergolide-Induced Circling Behavior in rats with unilateral 6-OHDA Lesions after 2 hr of sc injection; type: functional
# Method in brief: (§1)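 Rats with unilateral 6-OHDA lesions were given pergolide (0.050 µmol/kg, sc) to induce contralateral circling. Test compound was injected sc 2 h before pergolide. The effect of each dose was expressed as percent of the mean of control sessions held one week before and one week after the test session for each rat. At least four rats were used per dose.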
# Rattus norvegicus [4] = assay: Effective dose was measured to inhibit 50% of quipazine induced head twitches in rat after 24 hr r of subcutaneous administration; type: functional; conditions: sc
# Method in brief: (§2)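 Rats received test compound sc or po, 2 or 24 h before quipazine (15 µmol/kg, sc). Head twitches were counted 30–40 min after quipazine. Counts were expressed as percent of a quipazine-treated control group, with at least four animals per dose.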
# Rattus norvegicus [5] = assay: Effective dose was measured to inhibit 50% of quipazine induced head twitches in rat after 24 hr of peroral administration; conditions: po
# Rattus norvegicus [6] = assay: Effective dose was measured to inhibit 50% of quipazine induced head twitches in rat after 2 hr of subcutaneous administration; type: functional; conditions: sc; method in brief: as §2
# Rattus norvegicus [7] = assay: Effective dose was measured to inhibit 50% of quipazine induced head twitches in rat after 24 hr r of peroral administration; type: functional; conditions: po; method in brief: as §2
# Rattus norvegicus [8] = species on record: Rattus norvegicus; assay: Effective dose was measured as fifty percent inhibition of Pergolide induced rotations in rat; type: functional; method in brief: as §1
IC50 [1],IC50 [2],IC50 (D(2) dopamine receptor),Structure (SMILES),also measured
23 nM,–,–,CN(CCN1CCNC1=O)Cc1cn(-c2ccc(F)cc2)c2ccc(Cl)cc12,–
43 nM,–,–,CN(CCCc1cn(-c2ccc(F)cc2)c2ccc(Cl)cc12)CCN1CCNC1=O,–
600 nM,–,–,CC(C)N1CCN(CCN(C)CCOc2cn(-c3ccc(F)cc3)c3cc(Cl)ccc23)C1=O,–
15 nM,–,–,CN(CCc1cn(-c2ccc(F)cc2)c2ccc(Cl)cc12)CCN1CCNC1=O,–
14 nM,0.95 nM,590 nM,CN(CCc1cn(-c2ccc(F)cc2)c2cc(Cl)ccc12)CCN1CCNC1=O,–
310 nM,100 nM,4800 nM,CN(C)CCCCc1cn(-c2ccc(F)cc2)c2ccc(Cl)cc12,–
820 nM,42 nM,–,CN(C)CCSc1cn(-c2ccc(F)cc2)c2ccc(Cl)cc12,–
73 nM,–,–,CN(C)CCCc1cn(-c2ccc(F)cc2)c2ccc(Cl)cc12,–
150 nM,100 nM,2.4 nM,CN1CCN(CCOc2cn(-c3ccc(F)cc3)c3ccc(Cl)cc23)CC1,ED50 (Rattus norvegicus [3]): 0.048 µmol/kg
650 nM,–,790 nM,CN(CCSc1cn(-c2ccc(F)cc2)c2ccc(Cl)cc12)CCN1CCNC1=O,–
32 nM,–,–,Fc1ccc(-n2cc(OCCN3CCCCC3)c3cc(Cl)ccc32)cc1,–
17 nM,–,–,CN(C)CCOc1cn(-c2ccc(F)cc2)c2ccc(Cl)cc12,–
18 nM,–,–,CN(C)Cc1cn(-c2ccc(F)cc2)c2ccc(Cl)cc12,–
400 nM,5.8 nM,190 nM,CC(C)N1CCN(CCN(C)CCc2cn(-c3ccc(F)cc3)c3cc(Cl)ccc23)C1=O,–
–,–,–,CC(C)N1CCN(CCN2CCC(c3cn(-c4ccc(F)cc4)c4cc(Cl)ccc34)CC2)C1=O,ED50 (Rattus norvegicus [4]): 0.052 µmol/kg; ED50 (Rattus norvegicus [5]): 0.055 µmol/kg; ED50 (Rattus norvegicus [6]): 0.11 µmol/kg; ED50 (Rattus norvegicus [3]): > 17 µmol/kg
> 100 nM,27 nM,24 nM,CN(C)CCCOc1cn(-c2ccc(F)cc2)c2ccc(Cl)cc12,–
> 100 nM,110 nM,20 nM,CN(CCCCN1CCNC1=O)Cc1cn(-c2ccc(F)cc2)c2ccc(Cl)cc12,–
54 nM,1.9 nM,400 nM,CN(CCCN1CCNC1=O)CCc1cn(-c2ccc(F)cc2)c2cc(Cl)ccc12,ED50 (Rattus norvegicus [4]): 8.5 µmol/kg; ED50 (Rattus norvegicus [6]): 4.7 µmol/kg
110 nM,–,–,Fc1ccc(-n2cc(OCCN3CCOCC3)c3cc(Cl)ccc32)cc1,–
41 nM,–,–,CN(CCOc1cn(-c2ccc(F)cc2)c2cc(Cl)ccc12)CCN1CCNC1=O,ED50 (Rattus norvegicus [7]): 0.25 µmol/kg; ED50 (Rattus norvegicus [6]): 0.63 µmol/kg
88 nM,–,–,C#CCN(CCOc1cn(-c2ccc(F)cc2)c2ccc(Cl)cc12)CCN1CCNC1=O,–
170 nM,–,–,CN(C)CCOc1cn(-c2ccc(F)cc2)c2cc(Cl)ccc12,–
14 nM,–,–,CN(CCCN1CCNC1=O)CCc1cn(-c2ccc(F)cc2)c2ccc(Cl)cc12,–
12 nM,–,–,CCN(CCOc1cn(-c2ccc(F)cc2)c2ccc(Cl)cc12)CCN1CCNC1=O,–
5.7 nM,–,–,CN(CCOc1cn(-c2ccc(F)cc2)c2ccc(Cl)cc12)CCN1CCNC1=O,ED50 (Rattus norvegicus [4]): > 9.1 µmol/kg; ED50 (Rattus norvegicus [6]): 0.32 µmol/kg; ED50 (Rattus norvegicus [3]): 3.6 µmol/kg
–,49 nM,–,CNc1cc(OC)c(C(=O)N[C@H]2CCN(Cc3ccccc3)[C@H]2C)cc1Cl [NEMONAPRIDE],ED50 (Rattus norvegicus [3]): 0.0057 µmol/kg
–,–,–,Cc1nc2sccn2c(=O)c1CCN1CCC(=C(c2ccc(F)cc2)c2ccc(F)cc2)CC1 [RITANSERIN],ED50 (Rattus norvegicus [4]): 0.98 µmol/kg; ED50 (Rattus norvegicus [6]): 0.1 µmol/kg; ED50 (Rattus norvegicus [8]): > 21 µmol/kg
–,–,–,O=C1NCCN1CCN1CCC(c2cn(-c3ccc(F)cc3)c3ccc(Cl)cc23)CC1 [SERTINDOLE],ED50 (Rattus norvegicus [4]): 0.03 µmol/kg; ED50 (Rattus norvegicus [7]): 0.039 µmol/kg; ED50 (Rattus norvegicus [6]): 0.035 µmol/kg; ED50 (Rattus norvegicus [3]): 3.7 µmol/kg

Structure (SMILES),IC50 [1],IC50 [2],IC50 (D(2) dopamine receptor),also measured
CN(C)CCc1cn(-c2ccc(F)cc2)c2cc(Cl)ccc12,130 nM,5.5 nM,650 nM,–
CN(C)CCc1cn(-c2ccc(F)cc2)c2ccc(Cl)cc12,40 nM,–,–,–
